From publication PMC2947195 (Biochemical Journal, 2010)
Residue numbers refer to the chain shown, from its start.

Legend:
Assay type in all cases: cell-based
wt hRFC = molecular target: T1, wt hRFC (Homo sapiens, UniProt P41440); assay: [3H]MTX transport kinetics
T1 sequence (P41440 1-591): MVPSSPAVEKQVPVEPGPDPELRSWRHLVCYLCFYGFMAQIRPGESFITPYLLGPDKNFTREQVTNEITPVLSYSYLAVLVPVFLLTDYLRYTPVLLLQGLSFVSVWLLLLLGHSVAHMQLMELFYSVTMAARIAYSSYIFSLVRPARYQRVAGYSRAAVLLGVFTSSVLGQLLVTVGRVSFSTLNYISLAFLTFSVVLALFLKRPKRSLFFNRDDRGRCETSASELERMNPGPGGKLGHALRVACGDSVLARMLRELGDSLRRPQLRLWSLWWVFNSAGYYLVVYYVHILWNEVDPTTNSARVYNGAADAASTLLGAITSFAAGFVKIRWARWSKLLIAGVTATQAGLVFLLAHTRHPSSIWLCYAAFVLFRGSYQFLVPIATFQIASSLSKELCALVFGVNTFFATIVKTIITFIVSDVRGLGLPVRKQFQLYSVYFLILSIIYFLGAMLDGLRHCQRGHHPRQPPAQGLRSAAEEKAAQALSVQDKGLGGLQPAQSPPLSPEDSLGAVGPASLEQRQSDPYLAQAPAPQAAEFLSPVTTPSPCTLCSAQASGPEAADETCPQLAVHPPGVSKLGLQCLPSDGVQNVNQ
Method in brief: (§1)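 Human hRFC-null K500E (K562 subline) cells were electroporated (155 V, 1000 μF) with wt or Ser313-mutant hRFC. Stable clones were selected in soft agar with G418 (1 mg/ml). [3H]MTX uptake was measured over 180 s in HBSS at 37 °C in a shaking water bath and expressed as pmol/mg protein (Lowry). Kt and Vmax came from Lineweaver–Burk plots, with Vmax normalized to densitometric Western blot hRFC levels. Three experiments, means±S.E.M.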

S313T hRFC [1] = molecular target: T2, S313T hRFC (Homo sapiens, UniProt P41440, S313T); assay: [3H]MTX transport kinetics
T2 sequence (P41440 1-591 S313T): T1 sequence (P41440 1-591) with S313T
Method in brief: as §1

S313T hRFC [2] = molecular target: T2, S313T hRFC; assay: [3H]MTX uptake in transiently transfected R5 HeLa cells; conditions: 0.5 μM [3H]MTX, 2 min, 37 °C, normalized to hRFC protein on Western blots
[3] = molecular target: T3, S313C hRFC (Ser^313 replaced with cysteine) (Homo sapiens, UniProt P41440, S313C); assay: [3H]MTX uptake in transiently transfected R5 HeLa cells
T3 sequence (P41440 1-591 S313C): T1 sequence (P41440 1-591) with S313C
Method in brief: (§2)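 Human R5 HeLa cells (transport-defective) were transiently transfected with Lipofectamine Plus, split at 24 h and assayed 24 h later. Uptake of 0.5 μM [3H]MTX ran for 2 min at 37 °C in HSM buffer (20 mM Hepes, 235 mM sucrose, pH 7.14 with MgO). Uptake was stopped with ice-cold PBS and cells solubilized in 0.5 M NaOH. Values in pmol/mg protein were normalized to HA-blot hRFC levels. Three experiments, means±S.E.M.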

[4] = molecular target: T4, S313F hRFC (Ser^313 replaced with phenylalanine) (Homo sapiens, UniProt P41440, S313F); assay: as above
T4 sequence (P41440 1-591 S313F): T1 sequence (P41440 1-591) with S313F
Method in brief: as §2

[5] = K500E stable transfectant, mean±S.E.M., n=3
[6] = Vmax normalized to relative hRFC level on Western blots

CN(Cc1cnc2nc(N)nc(N)c2n1)c1ccc(C(=O)N[C@@H](CCC(=O)O)C(=O)O)cc1 [MTX, methotrexate]
Vmax (normalized)/Kt (wt hRFC): 2.44 | Kt (wt hRFC; [5]): 1.89 ± 0.43 µM | Normalized Vmax (wt hRFC; [6]): 4.62±0.37 | Vmax (normalized)/Kt (S313T hRFC [1]): 0.43 | Kt (S313T hRFC [1]; [5]): 2.11 ± 0.54 µM | Normalized Vmax (S313T hRFC [1]; [6]): 0.91±0.16 | [3H]MTX transport activity relative to wt hRFC (S313T hRFC [2]): ~ 8% | MTX transport [3]: abolished | MTX transport [4]: abolished
